In one experiment the test system is Mus musculus. As to the kind of experiment: In vivo inhibition of HSP90-CDC37 protein-protein interaction in human HCT116 cells xenografted BALB/c mouse assessed as reduction in CDK4 level at 40 to 80 mg/kg, po administered once daily for 21 days measured post-last dose by immunohistochemical analysis. The format is functional, organism-based. The gist of the method:
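Tumours from the 21-day daily oral xenograft study (40 or 80 mg/kg) were formalin-fixed and cut into 4 µm paraffin sections. Peroxidase quenched with 3% H₂O₂; antigen retrieval by boiling in 10 mM citrate, pH 6.0. Blocked with 3% BSA; anti-CDK4 at 4 °C overnight; secondary 20 min at 37 °C. DAB detection, haematoxylin counterstain, viewed at 200×.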

Experiment [1] deals with T1, Heat shock protein HSP90 (Homo sapiens, UniProt P07900+P08238). As to the kind of experiment: Binding affinity to recombinant […] HSP90 N-terminal domain (9 to 236 residues) (unknown origin) expressed in Escherichia coli BL21 (DE3) at 100 uM by STD NMR spectra analysis. The gist of the method: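 STD NMR: 100 µM compound with 5 µM Hsp90 in 20 mM sodium phosphate, 150 mM NaCl, 5% DMSO, pH 7.4. Three independent experiments.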

The target in experiment [2] is T2, Heat shock protein HSP 90-beta/Hsp90 co-chaperone Cdc37 (Homo sapiens) (UniProt P08238+Q16543). Put plainly: Inhibition of HSP90-CDC37 protein-protein interaction in human HCT116 cells assessed as reduction in CDK4 expression up to 10 uM measured after 12 hrs by coimmunoprecipitation-based Western blot assay. The experiment is classed as cell-based. The gist of the method:
(§1)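 HCT116 cells grown to ~90% confluence in 10 cm dishes, exposed to compound or DMSO for 12 h, then washed with ice-cold PBS and lysed in RIPA buffer (50 mM Tris, 150 mM NaCl, 1% NP-40, protease inhibitors, pH 7.4) for 1 h on ice. Hsp90 was immunoprecipitated with protein A/G magnetic beads over 3 h. Western blots probed Hsp90, Cdc37 and CDK4.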
Background: A western blot detects proteins with antibodies after separation by electrophoresis.

Experiment [3] concerns HCT-116. As to the kind of experiment: Antitumor activity against human HCT116 cells xenografted in BALB/c mouse assessed as reduction in tumor cells at 40 to 80 mg/kg, po administered once daily for 21 days measured post-last dose by H and E staining-based imaging analysis. The format is functional, organism-based. The gist of the method: (§2)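 1×10^7 HCT116 cells mixed 3:1 with Matrigel were injected into the flanks of 6-week-old BALB/c nude mice, which were randomised into groups. Dosing started at mean tumour volume 125 mm³: daily oral gavage for 21 days in 0.9% saline with 5% DMSO at 40 or 80 mg/kg. Tumour volume measured daily by calipers (length×width²/2); n = 6. Tumours fixed in 4% formaldehyde, paraffin-embedded, 4 µm H&E sections.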
Background: A xenograft is tissue or cells of one species grown in another, often human tumour cells in immunodeficient mice.

Experiment [4] concerns Heat shock protein HSP 90-alpha (Homo sapiens), P07900 [E47A]. Put plainly: Binding affinity to recombinant […] HSP90 E47A mutant N-terminal domain (9 to 236 residues) (unknown origin) expressed in Escherichia coli BL21 (DE3) at 200 uM by NMR spectra analysis.
In experiment [5] the test system is Heat shock protein HSP 90-alpha (Homo sapiens), P07900 [R46A]. As to the kind of experiment: Binding affinity to recombinant […] HSP90 R46A mutant N-terminal domain (9 to 236 residues) (unknown origin) expressed in Escherichia coli BL21 (DE3) at 200 uM by NMR spectra analysis.
Experiment [6] deals with T1, Heat shock protein HSP90. Put plainly: Binding affinity to recombinant […] HSP90 N-terminal domain (9 to 236 residues) (unknown origin) expressed in Escherichia coli BL21 (DE3) at 200 uM by NMR spectra analysis.
The target of experiment [7] is T1, Heat shock protein HSP90. As to the kind of experiment: Binding affinity to HSP90 in human HCT116 cells assessed as change in melting temperature measured after 12 hrs by CETSA. The format is cell-based. The procedure, abridged: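 HCT116 cells near 90% confluence were treated 12 h with 20 µM compound or DMSO, then washed and resuspended in PBS. Aliquots heated 3 min at 37–75 °C, freeze-thawed three times in liquid nitrogen and centrifuged. Hsp90 detected by Western blot with β-actin reference; Tm taken from band grey levels. Three independent experiments.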

In experiment [8] the test system is HCT-116. Put plainly: Antitumor activity against human HCT116 cells xenografted in po dosed BALB/c mouse assessed as tumor growth inhibition administered once daily for 21 days. The experiment is classed as functional, organism-based. The procedure, abridged: as §2
In experiment [9] the target is T1, Heat shock protein HSP90. As to the kind of experiment: Binding affinity to recombinant […] HSP90 N-terminal domain (9 to 236 residues) (unknown origin) expressed in Escherichia coli BL21 (DE3) assessed as change in melting temperature by SYPRO dye based thermal shift assay. The procedure, abridged: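 Hsp90 N-terminal domain (10 µM) mixed with compound at 200, 100, 50 or 10 µM in 1× PBS, pH 8.0, with 6× SYPRO Orange. Heated from room temperature to 99 °C at 1 °C/min; fluorescence read at 492 nm excitation and 610 nm emission.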

Experiment [10] relates to Heat shock protein HSP 90-alpha (Homo sapiens), P07900 [Q133A]. As to the kind of experiment: Binding affinity to recombinant […] HSP90 Q133A mutant N-terminal domain (9 to 236 residues) (unknown origin) expressed in Escherichia coli BL21 (DE3) at 200 uM by NMR spectra analysis.
Experiment [11] addresses T2, Heat shock protein HSP 90-beta/Hsp90 co-chaperone Cdc37 (Homo sapiens). Put plainly: Inhibition of His-tagged HSP90/GST-tagged Cdc37 (unknown origin) protein-protein interaction at 100 uM measured after 1 hr by HTRF assay relative to control. The experiment is classed as protein-complex assay. The procedure, abridged: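 His-Hsp90 and GST-Cdc37 were premixed at a final 80 nM in PBS with 200 mM KF, pH 7.4. Compound was added and the mix incubated 1 h at 37 °C, then read by HTRF. Inhibition rate was taken at 100 μM compound.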
On the technique in general: TR-FRET usually uses a lanthanide donor and a delayed reading to cut background.

For experiment [12] the target is unchanged. Put plainly: Inhibition of HSP90-CDC37 protein-protein interaction in human HCT116 cells measured after 12 hrs by coimmunoprecipitation-based Western blot assay. The experiment is classed as cell-based. The procedure, abridged: as §1
Experiment [13] addresses Heat shock protein HSP 90-alpha (Homo sapiens, UniProt P07900). As to the kind of experiment: Binding affinity to recombinant human full-length HSP90alpha by surface plasmon resonance analysis.

The inhibition is the share of the control response that was lost under treatment. What is called ΔTm is the change in melting temperature against a reference sample. As usually defined, the Kd is the concentration at which binding is half-saturated.

Molecules are shown by their SMILES. Activity calls are given as the source filed them. The calls are words filed in the database; no cut-off is given here.

For `Cc1cc(C)c(S(=O)(=O)N(CC(=O)O)c2ccc(Nc3ccnc(N4CCNCC4)n3)cc2)c(C)c1`, the inhibition entry (in the experiment with Mus musculus; in experiment [2]) was “Active” in each case. Besides, the outcome (on Heat shock protein HSP90 [1]; in the experiment with HCT-116 [3]; in experiment [5]; at Heat shock protein HSP90 [6]; in experiment [10]) was Active. Also, the outcome in experiment [4] was inactive. The ΔTm at Heat shock protein HSP90 [7] is 6.39 °C; on Heat shock protein HSP90 [9], 4.75 °C. Further, the TGI entry with HCT-116 [8] was “Dose-dependent effect”. For the same compound, the results for the inhibition in experiment [11] and in experiment [12] were 97.4% and “Dose-dependent effect”, respectively.

Regarding `Cc1cc(C)n(-c2nc(NN)nc(Nc3ccc(Cl)c(C(F)(F)F)c3)n2)n1`, in [13], the Kd turned out to be 4.98 µM.

Values taken from ChEMBL document CHEMBL4376883, “Discovery and Optimization of Small Molecules Targeting the Protein-Protein Interaction of Heat Shock Protein 90 (Hsp90) and Cell Division Cycle 37 as Orally Active Inhibitors for the Treatment of Colorectal Cancer” (J Med Chem, 2020).
